# According to ChEMBL document CHEMBL1629431, “Synthesis and antitumor activity of some 2, 3-disubstituted quinazolin-4(3H)-ones and 4, 6- disubstituted- 1, 2, 3, 4-tetrahydroquinazolin-2H-ones” (2010):
# Legend:
# Type in all cases: functional
# SF-539 = assay: Growth inhibition of human SF539 cells at 10 uM after 48 hrs by coulter counter method; details: SF-539, 48 h, read-out: GI
# In short: (§1)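 Single high-dose NCI 60-cell-line panel screen across nine tumor subpanels. Test solutions (0.2 mL) were added in duplicate to wells holding 1.8 mL of culture at 6 × 10⁴ cells/mL. Controls got PBS and DMSO at identical dilutions. Incubation was 48 h at 37 °C in humidified 5% CO₂. Cells were diluted 10-fold in saline, Coulter-counted and dilution-corrected. Results were expressed as percent growth inhibition versus control.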
# HCT-116 = assay: Growth inhibition of human HCT116 cells at 10 uM after 48 hrs by coulter counter method; details: HCT-116, 48 h, read-out: GI; in short: as §1
# K562 = assay: Growth inhibition of human K562 cells at 10 uM after 48 hrs by coulter counter method; details: K562, 48 h, read-out: GI; in short: as §1
# UACC-62 = assay: Growth inhibition of human UACC62 cells at 10 uM after 48 hrs by coulter counter method; details: UACC-62, 48 h, read-out: GI; in short: as §1
# MCF7 = assay: Growth inhibition of human MCF7 cells at 10 uM after 48 hrs by coulter counter method; details: MCF7, 48 h, read-out: GI; in short: as §1
# NCI-H226 = assay: Growth inhibition of human NCI-H226 cells at 10 uM after 48 hrs by coulter counter method; details: NCI-H226, 48 h, read-out: GI; in short: as §1
# PC-3 = assay: Growth inhibition of human PC3 cells at 10 uM after 48 hrs by coulter counter method; details: PC-3, 48 h, read-out: GI; in short: as §1
# BT-549 = assay: Growth inhibition of human BT549 cells at 10 uM after 48 hrs by coulter counter method; details: BT-549, 48 h, read-out: GI; in short: as §1
# SK-OV-3 = assay: Growth inhibition of human SKOV3 cells at 10 uM after 48 hrs by coulter counter method; details: SK-OV-3, 48 h, read-out: GI; in short: as §1
# OVCAR-4 = assay: Growth inhibition of human OVCAR4 cells at 10 uM after 48 hrs by coulter counter method; details: OVCAR-4, 48 h, read-out: GI; in short: as §1
# HT-29 = assay: Growth inhibition of human HT-29 cells at 10 uM after 48 hrs by coulter counter method; details: HT-29, 48 h, read-out: GI; in short: as §1
# HL-60(TB) = assay: Growth inhibition of human HL-60(TB) cells at 10 uM after 48 hrs by coulter counter method; details: HL-60, 48 h, read-out: GI
# In short: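 Part of the NCI 60-cell-line single-high-dose panel. Cells were seeded at 6 × 10⁴ cells/mL with test solution in duplicate wells, alongside PBS/DMSO controls at identical dilutions. Plates were held 48 h at 37 °C in a humidified 5% CO₂ incubator. Cells were then diluted 10-fold in saline and counted by Coulter counter, with counts corrected for dilution. Results are percent growth of treated cells, reported as GI %.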
# COLO 205 = assay: Growth inhibition of human COLO205 cells at 10 uM after 48 hrs by coulter counter method; details: COLO 205, 48 h, read-out: GI; in short: as §1
# 786-0 = assay: Growth inhibition of human 786-0 cells at 10 uM after 48 hrs by coulter counter method; details: 786-0, 48 h, read-out: GI; in short: as §1
# UO-31 = assay: Growth inhibition of human UO31 cells at 10 uM after 48 hrs by coulter counter method; details: UO-31, 48 h, read-out: GI; in short: as §1
# U-251 = assay: Growth inhibition of human U251 cells at 10 uM after 48 hrs by coulter counter method; details: U-251, 48 h, read-out: GI; in short: as §1
# A549 = assay: Growth inhibition of human A549 cells at 10 uM after 48 hrs by coulter counter method; details: A549, 48 h, read-out: GI; in short: as §1
# IGROV-1 = assay: Growth inhibition of human IGROV1 cells at 10 uM after 48 hrs by coulter counter method; details: IGROV-1, 48 h, read-out: GI; in short: as §1
# SNB-75 = assay: Growth inhibition of human SNB75 cells at 10 uM after 48 hrs by coulter counter method; details: SNB-75, 48 h, read-out: GI; in short: as §1
# M14 = assay: Growth inhibition of human M14 cells at 10 uM after 48 hrs by coulter counter method; details: M14, 48 h, read-out: GI; in short: as §1
# MDA-MB-231 = assay: Growth inhibition of human MDA-MB-231 cells at 10 uM after 48 hrs by coulter counter method; details: MDA-MB-231, 48 h, read-out: GI; in short: as §1
# MDA-MB-468 = assay: Growth inhibition of human MDA-MB-468 cells at 10 uM after 48 hrs by coulter counter method; details: MDA-MB-468, 48 h, read-out: GI; in short: as §1
# NCI-H522 = assay: Growth inhibition of human NCI-H522 cells at 10 uM after 48 hrs by coulter counter method; details: NCI-H522, 48 h, read-out: GI; in short: as §1
# MOLT-4 = assay: Growth inhibition of human MOLT4 cells at 10 uM after 48 hrs by coulter counter method; details: MOLT-4, 48 h, read-out: GI; in short: as §1
# T47D = assay: Growth inhibition of human T47D cells at 10 uM after 48 hrs by coulter counter method; details: read-out: GI; in short: as §1
# HOP-92 = assay: Growth inhibition of human HOP92 cells at 10 uM after 48 hrs by coulter counter method; details: HOP-92, 48 h, read-out: GI; in short: as §1
# NCI-H23 = assay: Growth inhibition of human NCI-H23 cells at 10 uM after 48 hrs by coulter counter method; details: NCI-H23, 48 h, read-out: GI; in short: as §1
# KM12 = assay: Growth inhibition of human KM12 cells at 10 uM after 48 hrs by coulter counter method; details: KM12, 48 h, read-out: GI; in short: as §1
# SR = assay: Growth inhibition of human SR cells at 10 uM after 48 hrs by coulter counter method; details: read-out: GI; in short: as §1
# CAKI-1 = assay: Growth inhibition of human Caki1 cells at 10 uM after 48 hrs by coulter counter method; details: CAKI-1, 48 h, read-out: GI; in short: as §1
# SF-268 = assay: Growth inhibition of human SF268 cells at 10 uM after 48 hrs by coulter counter method; details: SF-268, 48 h, read-out: GI; in short: as §1
# OVCAR-8 = assay: Growth inhibition of human OVCAR8 cells at 10 uM after 48 hrs by coulter counter method; details: OVCAR-8, 48 h, read-out: GI; in short: as §1
# CCRF-CEM = assay: Growth inhibition of human CCRF-CEM cells at 10 uM after 48 hrs by coulter counter method; details: read-out: GI; in short: as §1
# SK-MEL-28 = assay: Growth inhibition of human SK-MEL-28 cells at 10 uM after 48 hrs by coulter counter method; details: SK-MEL-28, 48 h, read-out: GI; in short: as §1
# [1] = Growth inhibition of human Hs 578T cells at 10 uM after 48 hrs by coulter counter method; details: read-out: GI; in short: as §1
# SN12C = assay: Growth inhibition of human SN12C cells at 10 uM after 48 hrs by coulter counter method; details: read-out: GI; in short: as §1
# SK-MEL-2 = assay: Growth inhibition of human SK-MEL-2 cells at 10 uM after 48 hrs by coulter counter method; details: SK-MEL-2, 48 h, read-out: GI; in short: as §1
SMILES,inhibition of growth at 10 µM (SF-539) [%],inhibition of growth at 10 µM (HCT-116) [%],inhibition of growth at 10 µM (K562) [%],inhibition of growth at 10 µM (UACC-62) [%],inhibition of growth at 10 µM (MCF7) [%],inhibition of growth at 10 µM (NCI-H226) [%],inhibition of growth at 10 µM (PC-3) [%],inhibition of growth at 10 µM (BT-549) [%],inhibition of growth at 10 µM (SK-OV-3) [%],inhibition of growth at 10 µM (OVCAR-4) [%],inhibition of growth at 10 µM (HT-29) [%],inhibition of growth at 10 µM (HL-60(TB)) [%],inhibition of growth at 10 µM (COLO 205) [%],inhibition of growth at 10 µM (786-0) [%],inhibition of growth at 10 µM (UO-31) [%],inhibition of growth at 10 µM (U-251) [%],inhibition of growth at 10 µM (A549) [%],inhibition of growth at 10 µM (IGROV-1) [%],inhibition of growth at 10 µM (SNB-75) [%],inhibition of growth at 10 µM (M14) [%],other results
NS(=O)(=O)c1ccc(Nc2nc3ccccc3c(=O)n2-c2ccc(Cl)cc2)cc1,30,33.6,34.3,30,30,30,30,30,30,30,30,30,30,30,30,30,30,30,30,30,inhibition of growth at 10 µM (MDA-MB-231): 30%; inhibition of growth at 10 µM (MDA-MB-468): 30%; inhibition of growth at 10 µM (NCI-H522): 30%; inhibition of growth at 10 µM (MOLT-4): 38.1%; inhibition of growth at 10 µM (T47D): 30%; inhibition of growth at 10 µM (HOP-92): 30%; inhibition of growth at 10 µM (NCI-H23): 30%; inhibition of growth at 10 µM (KM12): 30%; inhibition of growth at 10 µM (SR): 30.2%; inhibition of growth at 10 µM (CAKI-1): 30%; inhibition of growth at 10 µM (SF-268): 30%; inhibition of growth at 10 µM (OVCAR-8): 30%; inhibition of growth at 10 µM (CCRF-CEM): 30%; inhibition of growth at 10 µM (SK-MEL-28): 30%; inhibition of growth at 10 µM [1]: 30%; inhibition of growth at 10 µM (SN12C): 30%; inhibition of growth at 10 µM (SK-MEL-2): 30%
COc1ccc(-n2c(Nc3ccc(S(N)(=O)=O)cc3)nc3ccccc3c2=O)cc1,30,36.7,47.1,30,30,30,30,30,30,30,30,30,30,30,30,30,30,30,30,30,inhibition of growth at 10 µM (MDA-MB-231): 30%; inhibition of growth at 10 µM (MDA-MB-468): 37.5%; inhibition of growth at 10 µM (NCI-H522): 30%; inhibition of growth at 10 µM (MOLT-4): 30%; inhibition of growth at 10 µM (T47D): 30%; inhibition of growth at 10 µM (HOP-92): 30%; inhibition of growth at 10 µM (NCI-H23): 30%; inhibition of growth at 10 µM (KM12): 30%; inhibition of growth at 10 µM (SR): 30%; inhibition of growth at 10 µM (CAKI-1): 30%; inhibition of growth at 10 µM (SF-268): 30%; inhibition of growth at 10 µM (OVCAR-8): 30%; inhibition of growth at 10 µM (CCRF-CEM): 30%; inhibition of growth at 10 µM (SK-MEL-28): 30%; inhibition of growth at 10 µM [1]: 30%; inhibition of growth at 10 µM (SN12C): 30%; inhibition of growth at 10 µM (SK-MEL-2): 30%
